Data reported in ChEMBL document CHEMBL1137737, “Synthesis, antimicrobial and cytotoxic activities of 1,3,4-oxadiazoles, 1,3,4-thiadiazoles and 1,2,4-triazoles” (Eur J Med Chem, 2009).
Converted amounts (≈) assume the structure as drawn.

How the values were obtained:
Type in all cases: functional
[1] = tested on: Staphylococcus aureus; experiment: Antibacterial activity against Staphylococcus aureus NCIM 5021 at 100 ug/disk after 24 hrs by agar disc-diffusion method; conditions: NCIM 5021, 24 h, read-out: DIZ
Summary of the method: (§1)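 Sterile 6 mm filter-paper discs are soaked in compound solution in DMSO and placed on nutrient agar plates already inoculated with each organism. Plates are incubated at 37 °C. The diameter of the growth-inhibition zone is read after 24 h for bacteria and after 48 h for fungi.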

[2] = tested on: Bacillus subtilis; experiment: Antibacterial activity against Bacillus subtilis NCIM 2063 at 100 ug/disk after 24 hrs by agar disc-diffusion method; conditions: NCIM 2063, 24 h, read-out: DIZ; summary of the method: as §1
[3] = tested on: Klebsiella pneumoniae; experiment: Antibacterial activity against Klebsiella pneumoniae NCIM 2957 at 100 ug/disk after 24 hrs by agar disc-diffusion method; conditions: NCIM 2957, 24 h, read-out: DIZ; summary of the method: as §1
[4] = tested on: Proteus vulgaris; experiment: Antibacterial activity against Proteus vulgaris NCIM 2027 at 100 ug/disk after 24 hrs by agar disc-diffusion method; conditions: NCIM 2027, 24 h, read-out: DIZ; summary of the method: as §1
[5] = tested on: Fusarium solani; experiment: Antifungal activity against Fusarium solani NCIM 1330 at 100 ug/disk after 48 hrs by agar disc-diffusion method; conditions: NCIM 1330, 48 h, read-out: DIZ; summary of the method: as §1
[6] = tested on: Curvularia lunata; experiment: Antifungal activity against Curvularia lunata NCIM 716 at 100 ug/disk after 48 hrs by agar disc-diffusion method; conditions: NCIM 716, 48 h, read-out: DIZ; summary of the method: as §1
[7] = tested on: Aspergillus niger; experiment: Antifungal activity against Aspergillus niger NCIM 596 at 100 ug/disk after 48 hrs by agar disc-diffusion method; conditions: NCIM 596, 48 h, read-out: DIZ; summary of the method: as §1
[8] = tested on: Staphylococcus aureus; experiment: Antibacterial activity against Staphylococcus aureus NCIM 5021 at 200 ug/disk after 24 hrs by agar disc-diffusion method; conditions: NCIM 5021, 24 h, read-out: DIZ; summary of the method: as §1
[9] = tested on: Bacillus subtilis; experiment: Antibacterial activity against Bacillus subtilis NCIM 2063 at 200 ug/disk after 24 hrs by agar disc-diffusion method; conditions: NCIM 2063, 24 h, read-out: DIZ; summary of the method: as §1
[10] = tested on: Klebsiella pneumoniae; experiment: Antibacterial activity against Klebsiella pneumoniae NCIM 2957 at 200 ug/disk after 24 hrs by agar disc-diffusion method; conditions: NCIM 2957, 24 h, read-out: DIZ; summary of the method: as §1
[11] = tested on: Proteus vulgaris; experiment: Antibacterial activity against Proteus vulgaris NCIM 2027 at 200 ug/disk after 24 hrs by agar disc-diffusion method; conditions: NCIM 2027, 24 h, read-out: DIZ; summary of the method: as §1
[12] = tested on: Fusarium solani; experiment: Antifungal activity against Fusarium solani NCIM 1330 at 200 ug/disk after 48 hrs by agar disc-diffusion method; conditions: NCIM 1330, 48 h, read-out: DIZ; summary of the method: as §1
[13] = tested on: Curvularia lunata; experiment: Antifungal activity against Curvularia lunata NCIM 716 at 200 ug/disk after 48 hrs by agar disc-diffusion method; conditions: NCIM 716, 48 h, read-out: DIZ; summary of the method: as §1
[14] = tested on: Aspergillus niger; experiment: Antifungal activity against Aspergillus niger NCIM 596 at 200 ug/disk after 48 hrs by agar disc-diffusion method; conditions: NCIM 596, 48 h, read-out: DIZ; summary of the method: as §1
[15] = tested on: Fusarium solani; experiment: Antifungal activity against Fusarium solani NCIM 1330 after 48 hrs by microdilution susceptibility method; conditions: NCIM 1330, 48 h
Summary of the method: (§2)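 This is a microdilution susceptibility test. Organism suspensions are inoculated into wells holding the dilution series, then incubated at 36 °C for 24 h (bacteria) or 48 h (fungi). MIC is the lowest concentration giving no turbidity, i.e. complete inhibition of visible growth.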

[16] = tested on: Staphylococcus aureus; experiment: Antibacterial activity against Staphylococcus aureus NCIM 5021 after 24 hrs by microdilution susceptibility method; conditions: NCIM 5021, 24 h; summary of the method: as §2
[17] = tested on: Bacillus subtilis; experiment: Antibacterial activity against Bacillus subtilis NCIM 2063 after 24 hrs by microdilution susceptibility method; conditions: NCIM 2063, 24 h; summary of the method: as §2
[18] = tested on: Curvularia lunata; experiment: Antifungal activity against Curvularia lunata NCIM 716 after 48 hrs by microdilution susceptibility method; conditions: NCIM 716, 48 h; summary of the method: as §2
[19] = tested on: Aspergillus niger; experiment: Antifungal activity against Aspergillus niger NCIM 596 after 48 hrs by microdilution susceptibility method; conditions: NCIM 596, 48 h; summary of the method: as §2

| SMILES | zone of inhibition at 100 µg/disc [1] [mm] | zone of inhibition at 100 µg/disc [2] [mm] | zone of inhibition at 100 µg/disc [3] [mm] | zone of inhibition at 100 µg/disc [4] [mm] | zone of inhibition at 100 µg/disc [5] [mm] | zone of inhibition at 100 µg/disc [6] [mm] | zone of inhibition at 100 µg/disc [7] [mm] | zone of inhibition at 200 µg/disc [8] [mm] | zone of inhibition at 200 µg/disc [9] [mm] | zone of inhibition at 200 µg/disc [10] [mm] | zone of inhibition at 200 µg/disc [11] [mm] | zone of inhibition at 200 µg/disc [12] [mm] | zone of inhibition at 200 µg/disc [13] [mm] | zone of inhibition at 200 µg/disc [14] [mm] | MIC [15] [µg/mL] | MIC [16] [µg/mL] | MIC [17] [µg/mL] | MIC [18] [µg/mL] | MIC [19] [µg/mL] |
| --- | --- | --- | --- | --- | --- | --- | --- | --- | --- | --- | --- | --- | --- | --- | --- | --- | --- | --- | --- |
| O=S(=O)(Cc1nnc(-c2ccccc2)o1)c1ccc(Cl)cc1 | 15 | 15 | 14 | 12 | 16 | 15 | 16 | 18 | 17 | 16 | 15 | 20 | 17 | 19 | 400 (≈ 1190 µM) | – | – | – | – |
| O=S(=O)(Cc1nnc(-c2ccccc2Cl)s1)c1ccccc1 | 20 | 15 | 17 | 16 | 19 | 18 | 15 | 23 | 18 | 21 | 19 | 22 | 21 | 18 | 400 (≈ 1140 µM) | 400 (≈ 1140 µM) | 400 (≈ 1140 µM) | 400 (≈ 1140 µM) | 400 (≈ 1140 µM) |
| Nn1c(CS(=O)(=O)c2ccccc2)nnc1-c1ccccc1Cl | 17 | 19 | 17 | 16 | 23 | 22 | 18 | 20 | 22 | 20 | 18 | 25 | 25 | 21 | 400 (≈ 1150 µM) | 400 (≈ 1150 µM) | 200 (≈ 573 µM) | 200 (≈ 573 µM) | – |
| O=S(=O)(Cc1ccccc1)Cc1nnc(-c2ccccc2Cl)o1 | 17 | 15 | 14 | 15 | 17 | 18 | 18 | 20 | 18 | 16 | 17 | 19 | 23 | 21 | 400 (≈ 1150 µM) | 400 (≈ 1150 µM) | – | 400 (≈ 1150 µM) | – |
| O=S(=O)(Cc1ccc(Cl)cc1)Cc1nnc(-c2ccccc2)o1 | 18 | 18 | 16 | 15 | 16 | 19 | 17 | 20 | 19 | 18 | 17 | 19 | 22 | 21 | 400 (≈ 1150 µM) | 400 (≈ 1150 µM) | – | 400 (≈ 1150 µM) | – |
| O=S(=O)(Cc1ccccc1)Cc1nnc(-c2ccccc2)o1 | 16 | 14 | 15 | 12 | 17 | 18 | 16 | 18 | 17 | 18 | 15 | 20 | 22 | 17 | 400 (≈ 1270 µM) | 400 (≈ 1270 µM) | – | – | – |
